Results: paper PMC3969666 (Pharmacognosy Magazine, 2014)

Experiments:
[1] = test system: influenza virus strain A/PR8/34(H1N1); type: cell-based, influenza virus A/PR8/34(H1N1) in MDCK cells
Caco-2 cells = experiment: MTT cytotoxicity test of absorption enhancers with SHL on Caco-2 cells; type: cell-based; conditions: 24 h, with addition of SHL, tested 0.005-1.28 mg/mL
[2] = test system: gastrointestinal membrane; experiment: Gastrointestinal membrane toxicity by morphological observation; type: in vivo; conditions: rat
Outline: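 Male Sprague–Dawley rats (~250 g) given SHL with or without absorption enhancers by oral gavage. After 8 h exposure, stomach, jejunum and colon were sectioned, with two sections per tissue on each slide. Sections were HE-stained and examined microscopically for mucosal morphology.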

[3] = enhancement of FD4 absorption; ref 17 (Gao et al., 2008); cited from earlier work

## NC(=O)c1ncn([C@@H]2O[C@H](CO)[C@@H](O)[C@H]2O)n1 [ribavirin, Ribavirin]
[1]
  inhibition rate on influenza virus: remarkable increase in inhibition rate

## CCCCCCCCCC(=O)[O-].[Na+] [sodium caprate]
Caco-2 cells
  concentration safe for the Caco-2 cells: up to 0.64 mg/mL
[2]; oral with SHL, 150 mg/kg
  damage in the small intestine: significant damage in the small intestine
[2]; oral with SHL, 25, 50, 100 mg/kg, 8 h exposure
  change in the morphology of the gastrointestinal membrane: did not cause any significant change
[2]; oral with SHL, different dosages (25-150 mg/kg)
  damage in the gastro and colon tissues: no significant damage

## chitosan hexamer
[3]
  concentration at which absorption enhancing effect is almost saturable: ~0.5 % (w/v)
